TRPC6 inh – mouse TRPC6 channel inhibitors, primary screen, cell-based, HEK293, membrane potential dye. ACh-evoked depolarization; active compounds read low. B-score at 10 µM. 1.1% of 310,000 active. AID 2553, 2010;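 active means B-score under library mean minus 3 SD, initial fluorescence not abnormally high, positive integrated signal ratio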;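 further: B-score derived from integrated fluorescence ratio over the kinetic read; more negative B-score means stronger inhibition of depolarization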
Target sequence (Q61143 whole entry, looked up): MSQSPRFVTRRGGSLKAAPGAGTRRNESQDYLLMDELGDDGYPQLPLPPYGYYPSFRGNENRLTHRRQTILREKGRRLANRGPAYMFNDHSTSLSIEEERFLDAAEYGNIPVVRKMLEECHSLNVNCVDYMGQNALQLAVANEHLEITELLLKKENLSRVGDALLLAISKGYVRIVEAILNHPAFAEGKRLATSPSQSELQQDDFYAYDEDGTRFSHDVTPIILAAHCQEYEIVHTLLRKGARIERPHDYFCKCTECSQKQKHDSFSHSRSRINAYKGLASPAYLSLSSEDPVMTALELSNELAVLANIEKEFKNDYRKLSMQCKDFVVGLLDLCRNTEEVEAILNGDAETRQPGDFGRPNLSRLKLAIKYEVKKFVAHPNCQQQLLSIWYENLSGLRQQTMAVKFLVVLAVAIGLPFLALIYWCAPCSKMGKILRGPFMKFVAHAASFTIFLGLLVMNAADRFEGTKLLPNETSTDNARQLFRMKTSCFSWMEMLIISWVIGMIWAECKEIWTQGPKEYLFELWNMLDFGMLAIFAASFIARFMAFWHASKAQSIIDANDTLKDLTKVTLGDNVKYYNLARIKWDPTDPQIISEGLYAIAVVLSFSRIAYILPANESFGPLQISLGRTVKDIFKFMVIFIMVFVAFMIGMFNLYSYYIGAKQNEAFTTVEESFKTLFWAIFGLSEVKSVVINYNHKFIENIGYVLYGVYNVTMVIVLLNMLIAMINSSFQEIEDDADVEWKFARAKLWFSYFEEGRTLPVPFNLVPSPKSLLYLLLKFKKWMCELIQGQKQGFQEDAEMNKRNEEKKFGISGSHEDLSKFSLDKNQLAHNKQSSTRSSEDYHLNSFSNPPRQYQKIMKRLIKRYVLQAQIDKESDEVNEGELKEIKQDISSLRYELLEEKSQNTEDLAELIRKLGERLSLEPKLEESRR
TRPC6 activator – mouse TRPC6 channel activators, primary screen, cell-based, HEK293, membrane potential dye; Short transient receptor potential channel 6 (Mus musculus), Q61143; HEK293-TRPC6 membrane potential dye fluorescence; active compounds read high; B-score at 10 µM; 0.13% of 310,000 active; AID 2550, 2010;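 active means B-score of the integrated fluorescence ratio above library mean plus 3 SD, and starting fluorescence ratio within library mean plus 5 SD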;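 further: higher score means more depolarization so channel activation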
DNA FID counter – compounds displacing fluorescent DNA intercalator, primary screen, artefact control for HCV NS3 helicase inhibitor project, biochemical, FID fluorescence | DNA fluorescent intercalator displacement | inhibition, % at 7.9 µM | 0.17% of 290,000 active | AID 1845, 2009; in the data active means inhibition above about 37%;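 further: 0% = vehicle and 100% = reference compound; higher means more ethidium bromide displaced from hairpin DNA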
TRPC4 potent – positive allosteric modulators of TRPC4, primary screen, cell-based, mouse TRPC4beta, HEK293 mu-opioid, Fluo-4 calcium | Short transient receptor potential channel 4 (Mus musculus), Q9QUQ5 | DAMGO EC20, Fluo-4 Ca2+ flux; active compounds read high | B-score at 10 µM | 0.42% of 310,000 active;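 active means B-score of calcium response area above 5 SD of library B-scores, with initial fluorescence ratio within 5 SD of library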;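 further: B-score of integrated fluorescence ratio over time as area under calcium response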
TRPC4 agonist – activators of mouse TRPC4 channel, primary screen, Fluo4 calcium, HEK293 TRPC4beta/mu-opioid cells; Fluo4 calcium fluorescence; active compounds read high; 0.49% of 310,000 active; B-score at 10 µM; AID 2237, 2010;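 active means B-score above 5 SD of library B-scores, and initial fluorescence ratio not above library mean plus 5 SD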;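 further: positive B-score marks a calcium rise read as TRPC4 activation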
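System: HEK293 cells stably co-expressing mouse TRPC4beta and mu-opioid receptor; Schedule: Fluo4 dye loading 45 min at room temperature, 110 s recording; Detection: Fluo4 fluorescence, kinetic; Evaluation: B-scored integrated calcium fluorescence ratio; Controls: buffer (low) and maximal DAMGO (high).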
TRPC4 inh – inhibitors of mouse TRPC4 channel, primary screen, Fluo4 calcium, HEK293 TRPC4beta/mu-opioid cells; Short transient receptor potential channel 4 (Mus musculus), Q9QUQ5; DAMGO-evoked Fluo4 calcium flux; active compounds read low; AID 2247, 2010; B-score at 10 µM; 0.39% of 300,000 active;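 active means B-score over 3 SD under the library average, no early fluorescence shift, positive overall ratio signal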
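Assay system: HEK293 cells with stable TRPC4beta plus mu-opioid receptor expression. Dosing: single dose. Measured by: Fluo4 Ca2+ flux fluorescence. Also added: DAMGO in two steps, submaximal then maximal. Read-out: B score from integrated Fluo4 fluorescence ratio.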
TRPC4 spec 2 – second check of whether TRPC6 inhibitors also affect mouse TRPC4; shares compounds with TRPC6 inh; 42% of 920 active; HEK293 TRPC4/MOR, membrane potential dye fluorescence; channel activated by saturating DAMGO dose; inhibition, % at 10 µM;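 active means compounds whose fluorescence signal differed from control wells by over 3 SD, either direction, in both duplicate plates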
TRPC4 spec – mouse TRPC4 modulation by TRPC6 hits, confirmation, selectivity assay for TRPC6 inhibitor project, cell-based, HEK293 TRPC4/mu-opioid, membrane potential dye. shares compounds with TRPC6 inh. membrane potential fluorescence. activity change, negative = inhibition, % at 10 µM. 61% of 920 active. AID 2777, 2010;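 active means rise or fall in signal beyond 3 SD of buffer-only wells in both replicate plates, either sign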;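 further: integrated kinetic ratio of fluorescence range over baseline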
HEK293 MPD ctr 2-1 – nonspecific membrane potential effects, parental HEK293, confirmation, counter-screen for TRPC6 inhibitor project, cell-based, second counter screen. shares compounds with TRPC6 inh. parental HEK293 membrane potential dye fluorescence; maximal acetylcholine challenge after compound addition. signal change vs control, % at 10 µM. 31% of 920 active. AID 2779, 2010;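 active means membrane potential signal moving either way by over 3 SD of the maximum-effect control, in both duplicate plates, meaning non-specific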
HEK293 MPD ctr-1 – membrane potential modulation in parental HEK293, confirmation, counter-screen for TRPC6 inhibitor project, cell-based. 60% of 920 active. parental HEK293 membrane potential dye fluorescence. AID 2780, 2010. shares compounds with TRPC6 inh. membrane potential signal change, % at 10 µM;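 active means membrane potential signal shifting up or down by more than 3 SD of buffer-only wells, on both duplicate plates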
HEK293 MPD ctr-2 – parental HEK293 membrane potential modulation, confirmation, counter-screen for TRPC6 modulator project, cell-based; shares compounds with TRPC6 inh; membrane potential dye fluorescence; membrane potential signal change, % at 10 µM; 51% of 2,400 active;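 active means membrane potential signal moves up or down beyond 5 SD from buffer-only wells, on both duplicate plates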
HEK293 MPD ctr 2-2 – parental HEK293 nonspecific activity of TRPC6 modulators, second screen. shares compounds with TRPC6 inh. AID 488926. membrane potential dye fluorescence; after compound, maximal acetylcholine stimulation. inhibition, % at 10 µM. 14% of 2,400 active;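 active means membrane potential signal drops by more than 5 SD from the mean control signal, in both duplicate plates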;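 further: plate controls were acetylcholine ECmax control wells for no effect and buffer only wells for full effect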
TRPC4/MOR mod – TRPC4 modulation by TRPC6 hit compounds, confirmation, selectivity assay for TRPC6 modulator project, cell-based, HEK293 TRPC4/mu-opioid, membrane potential dye, mouse | shares compounds with TRPC6 inh | membrane potential fluorescence | percent change from control (negative = decrease, positive = increase), % at 10 µM | 69% of 2,400 active;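 active means membrane potential signal moved up or down beyond 5 SD of buffer control wells, in both duplicate plates, actives on both sides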;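 further: plate controls were assay buffer wells for no effect and DAMGO maximal-effect wells for full effect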
TRPC4 ctr inh 2 – second check of whether TRPC6 modulators also affect mouse TRPC4. shares compounds with TRPC6 inh. inhibition, % at 10 µM. 55% of 2,400 active. HEK293 TRPC4/mu-opioid, membrane potential dye fluorescence; stimulated with maximal-effect DAMGO;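 active means drop in membrane potential signal beyond 5 SD of the control wells in both duplicate plates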;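 further: TRPC4 counter screen for TRPC6 hits run under conditions tuned for TRPC6 not TRPC4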
TRPC6 inh conf – mouse TRPC6 channel inhibitors, confirmation, HEK293 cells, membrane potential dye, duplicate. shares compounds with TRPC6 inh. ACh-evoked depolarization. inhibition, % at 10 µM. 43% of 3,300 active;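 active means fluorescence ratio falls more than 5 SD below the full-stimulation control mean, in both duplicate runs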;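 further: integrated fluorescence ratio of peak minus minimum over baseline after agonist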
TRPC6 act conf – mouse TRPC6 channel activators, confirmation, HEK293 cells, membrane potential dye, duplicate; shares compounds with TRPC6 inh; HEK293-TRPC6 membrane potential dye fluorescence, FDSS; activation, % at 10 µM; 11% of 2,800 active; AID 488961, 2010;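 active means ratio signal rise beyond 5 SD above unstimulated control wells' mean, seen in both duplicate runs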;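 further: plate controls were buffer EC0 wells for no effect and acetylcholine ECmax response for full effect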
* marks the source's active call; other numbers are inactive results; i = inactive; nt = not tested or not shown. Most compounds without a hit are left out; they make up all but 2.3% or so of the library.

SMILES | TRPC6 inh | TRPC6 activator | DNA FID counter | TRPC4 potent | TRPC4 agonist | TRPC4 inh | HEK293 MPD ctr-2 | HEK293 MPD ctr 2-2 | TRPC4/MOR mod | TRPC4 ctr inh 2 | TRPC6 inh conf | TRPC6 act conf | others
O=C(CCN1C(=O)COc2ccccc21)NCCN1CCN(c2ccccc2F)CC1 | i | i | 5.9 | i | i | i | nt | nt | nt | nt | nt | nt
Cc1cc(C)nc(/N=C(\N)Nc2ccc(S(N)(=O)=O)cc2)n1 | i | i | -0.8 | i | i | i | nt | nt | nt | nt | nt | nt
O=c1c2ccccc2ncn1-c1cccc(Br)c1 | i | i | -4.8 | i | i | i | nt | nt | nt | nt | nt | nt
C=CCNC(=O)N1CCc2[nH]c3ccc(F)cc3c2C1 | -6.17* | i | -4.9 | i | i | i | 240.0%* | i | 18.5%* | i | 82.5%* | nt
Oc1ccc(-c2nc3ccccc3s2)c(O)c1 | -5.37* | i | 5.5 | i | i | i | i | i | i | i | i | i
COc1ccc(OC)c(S(=O)(=O)N2CCN(CC(O)COc3ccc(C#N)cc3)CC2)c1 (configuration not stated) | i | i | -17.3 | i | i | i | nt | nt | nt | nt | nt | nt
COc1ccc(-c2cc3nc(C)cc(NCCO)n3n2)cc1 | -8.97* | i | 6.9 | i | i | i | -300.0%* | i | -48.5%* | 49.0%* | 71.5%* | i
COc1cc(C(CCN2CCCC(C)C2)c2c(OC)cc(OC)c3c(-c4ccccc4)cc(=O)oc23)cc(OC)c1OC (configuration not stated) | -7.81* | i | nt | i | i | i | nt | nt | nt | nt | i | i | TRPC4 spec 2=44.0%*;TRPC4 spec=-11.1%*;HEK293 MPD ctr 2-1=i;HEK293 MPD ctr-1=i
CCN(CC)CCC#CC(O)(c1ccccc1)c1ccccc1 | -8.85* | i | 7.8 | i | i | i | nt | nt | nt | nt | 63.1%* | nt | TRPC4 spec 2=i;TRPC4 spec=6.4%*;HEK293 MPD ctr 2-1=-9.0%*;HEK293 MPD ctr-1=8.6%*
OC(C#CCCN1CCCCC1)(c1ccccc1)c1ccccc1 | -8.8* | i | 12.4 | i | i | i | nt | nt | nt | nt | 72.2%* | nt | TRPC4 spec 2=i;TRPC4 spec=6.0%*;HEK293 MPD ctr 2-1=14.5%*;HEK293 MPD ctr-1=6.0%*
COc1ccc(S(=O)(=O)N2CCC(N3CCN(Cc4ccccc4)CC3)CC2)cc1 | -5.31* | i | 5.2 | i | i | i | 134.0%* | i | 18.0%* | 32.5%* | 43.5%* | nt
O=C1CC(C(=O)O)(c2ccccc2)c2cccc(F)c21 (configuration not stated) | i | i | -3.2 | i | i | i | nt | nt | nt | nt | nt | nt
COc1ccc(OC)c2c(C)cc(NCCN3CCOCC3)nc12 | -8.88* | i | 9.8 | i | i | i | -276.5%* | 69.5%* | -36.5%* | 67.5%* | 72.5%* | i
CC(=O)/C(=N/Nc1ccccc1[N+](=O)[O-])N1CCCc2ccccc21 | -6.6* | i | -3.0 | i | i | i | i | i | i | 49.0%* | i | i
O=c1c2c3c(sc2n2cnnc2n1-c1ccccc1)N(Cc1ccccc1)CCC3 | -6.98* | i | -9.5 | i | i | i | nt | nt | nt | nt | i | i | TRPC4 spec 2=i;TRPC4 spec=-19.9%*;HEK293 MPD ctr 2-1=i;HEK293 MPD ctr-1=-271.0%*
COC(=O)C1=C(C)NC(=O)NC1c1cn(-c2ccccc2)nc1-c1cccs1 (configuration not stated) | i | i | -16.7 | i | i | i | nt | nt | nt | nt | nt | nt
Cc1sc2c3ccsc3ccc2[n+]1C | -8.59* | i | -17.8 | i | i | i | -292.0%* | 71.0%* | -50.0%* | 58.0%* | 67.5%* | i
O=C(O)c1ccc2cccnc2c1O | i | i | 3.3 | i | i | i | nt | nt | nt | nt | nt | nt
